Compound activity as filed in PubChem.
An excerpt weighted towards active compounds, which were near 2.3% of everything screened.
FN deposition inh: fibronectin deposition inhibition; AID 743247; 0.086% of 350,000 active; AH1F fibroblasts, Alexa488-fibronectin deposition fluorescence, overnight; inhibition, % at 12.6 µM;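 active = mean inhibition across replicates of 30% or more, regardless of how many single replicates reach that level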;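 note: positive control wells lacked labelled fibronectin entirely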
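Schedule: 1 h cell adhesion before compound, then overnight fibronectin incubation; test system: AH1F fibroblast monolayer depositing Alexa488-labelled fibronectin into matrix; quantity: 10000 AH1F cells per well; probe or stimulus: fluorescent fibronectin at 24 nM final; signal: fluorescence, ex 485 nm, em 525 nm; evaluation: percent inhibition as loss of matrix-bound fibronectin fluorescence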
TROY signal inh: TROY signaling inhibition | Q293 LMP1-TROYcd NF-kB luciferase reporter, 4 h | inhibition, % at 10 µM | 0.98% of 360,000 active | AID 1347056;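 active = compounds whose plate-normalised and pattern-corrected inhibition of the luciferase reporter signal at the single screening dose is 50% or more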
LGR2 antag: inhibitors of bursicon-induced Drosophila LGR2 receptor cAMP signaling; 0.35% of 380,000 active; AID 720647; HEK293 LGR2, CRE-luciferase, bursicon-stimulated, 4 h; inhibition, % at 9.99 µM;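 active = drop in luminescence signal, shown as inhibition above about 50% in the replicate tests, limit read from the data, passing the limit was not always enough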;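 note: agonist challenge used bursicon conditioned medium at about half maximal strength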
EWS-Fli inh: blocks EWS/Fli oncoprotein-driven transcription. 0.67% of 350,000 active. inhibition, % at 12.6 µM. A673 NR0B1-luciferase reporter, viability-normalised;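 active = mean inhibition of at least 50% after viability correction, with every replicate also passing that limit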;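 note: firefly luciferase signal divided by Alamar Blue viability fluorescence both relative to DMSO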
TWEAK-Fn14 inh: blocks TWEAK-Fn14 interaction in a reporter cell assay | TWEAK-stimulated Fn14 reporter cells, luciferase luminescence, 8 h | inhibition, % at 10 µM | 2% of 360,000 active | AID 1159606; in the data active = inhibition above about 50%
XiGFP reactiv: reactivates the inactive X chromosome in mouse fibroblasts; activation, % at 7.58 µM; 0.055% of 360,000 active; XiGFP mouse fibroblasts, % GFP-positive cells imaging, 3 d; cells co-treated with 5-aza-dC sensitizer; scaled so ellipticine positive control = 100%;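 active = mean normalized replicate activation at least 10% and every replicate at or above 10%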;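 note: 0% = median of on-plate neutral control wells and 100% = ellipticine 6 µM median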
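Material: XiGFP fibroblasts, SV40-immortalized. Buffer or medium: DMEM plus 5-aza-dC sensitizer. Compound: single concentration per compound, delivered by pin transfer. Times: 3 days compound exposure. Controls: ellipticine 6 µM.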
An asterisk follows results filed as active; u = inconclusive; x = not tested or not shown; ! = repeats disagree.

SMILES	FN deposition inh	TROY signal inh	LGR2 antag	EWS-Fli inh	TWEAK-Fn14 inh	XiGFP reactiv
Cc1ccc(S(=O)(=O)C(NC(=O)c2ccccc2)=C(Cl)Cl)cc1	4	-45	x	x	65*	x
COc1ccc(C)cc1S(=O)(=O)N1CCN(C(=O)c2ncoc2-c2ccc(C)cc2)CC1	12	-2	12	2	85*	0
Oc1ccc(N=Cc2ccc(-c3cccs3)s2)cc1	5	8	59*	x	17	x
CCN(CC)c1ccc(-c2nn3c(-c4n[nH]c5c4CCC5)nnc3s2)cc1	x	52*	x	x	41	x
COc1ccccc1NC1=C(N2CCCCC2)C(=O)c2ccccc2C1=O	x	58*	x	x	67*	x
O=C(Nc1cccnc1)c1ccc(Cl)c(S(=O)(=O)N2CCc3ccccc32)c1	4	34	27	12	23	0
COc1ccc2c(c1)[nH]c1c(N3CCSCC3)ncnc12	5	63*	x	-1	48	0
C[C@@H]1CCCCO[C@@H](CN(C)S(=O)(=O)c2ccccc2)[C@H](C)CN([C@@H](C)CO)C(=O)c2cc(NC(=O)NC3CCCCC3)ccc2O1	-4	x	4	3	x	0
N#Cc1c(N)n(CCOC(=O)c2cccc(Br)c2)c2nc3ccccc3nc12	x	69*	x	x	12	x
C[C@H]1CN([C@@H](C)CO)C(=O)c2cc(NC(=O)Nc3cccc4ccccc34)ccc2O[C@@H]1CN(C)CC1CCCCC1	x	x	-9	12	x	0
c1ccc(Nc2nc(NCc3ccco3)c3ccccc3n2)cc1	7	-6	6	9	52*	0
O=C(CN(c1ccc(F)cc1)S(=O)(=O)c1ccc2c(c1)OCCO2)Nc1ccccc1	-5	-6	x	x	3	x
O=C1CC(NC(=O)C(F)(F)F)=NN1c1ccccc1	-2	-35	-13	-4	-7	0
COc1ccc2c3c([nH]c2c1)[C@H](CO)N(C(=O)c1cccnc1)CC31CCN(C(=O)Nc2cccc(F)c2)CC1	x	x	-12	2	x	0
Nc1ncc(Br)cc1S(=O)(=O)Nc1cc(C(F)(F)F)cc(C(F)(F)F)c1	1	56*	u	x	47	0
CCN1CCN(CCNC(=O)c2ccc(/C=C3/Sc4ccccc4N(Cc4cccc(Cl)c4)C3=O)cc2)CC1	-8	83*	52*	46	-38	0
CO[C@H]1CN(C)C(=O)c2cc(NC(=O)c3ccccc3)ccc2OC[C@H](C)N(C(C)=O)C[C@H]1C	9	x	-2	2	x	1
Cc1ccc(NC(=O)CSc2nn(-c3ccc(Cl)cc3)c(=S)s2)cc1S(=O)(=O)N(C)C	x	52*	6	-1	64*	0
O=C(Nc1ccc(N2CCCCC2)cc1)c1ccc([N+](=O)[O-])o1	3	24	-12	-1	45	0
Cc1c(Br)c(=O)oc2c(C)c(O)ccc12	-6	54*	5	x	46	0
Cn1cccc1C(=O)NC(=O)COC(=O)c1ccc(S(C)(=O)=O)c([N+](=O)[O-])c1	x	30	x	x	96*	x
COc1ccc(S(=O)(=O)N2c3ccccc3OCC2C)cc1 (stereo unspecified)	-2	26	-2	74*	9	0
O=Cc1ccc(-c2cccs2)s1	-12	4	u	9	-18	0
CCN(CC)CCNCC(=O)N1c2ccccc2CCc2ccc(NC(=O)OC)cc21	2	-4	7	17	105*	0
C[C@H]1CCCCO[C@H](CN(C)CC2CCCCC2)[C@@H](C)CN([C@@H](C)CO)C(=O)c2cc(NC(=O)Nc3cccc4ccccc34)ccc2O1	x	x	9	89*	x	-1
SMILES	FN deposition inh	TROY signal inh	LGR2 antag	EWS-Fli inh	TWEAK-Fn14 inh	XiGFP reactiv
O=C1O[C@H](c2ccccc2)[C@H](c2ccccc2)N2[C@H]1[C@@H](C(=O)N1CCCCCCC1)[C@]1(C(=O)Nc3ccc(C#CC4=CCCCC4)cc31)[C@H]2c1ccc(OCCO)cc1	x	x	x	-7	x	x
COc1ccc(/C=C/C(=O)c2ccc3c4c(cccc24)CC3)cc1OC	4	-7	-22	x	52*	0
O=C(O)c1ccc(-n2cc(-c3cc4ccccc4oc3=O)[nH]c2=S)cc1	-1	72*	-30	-6	73*	-1
CCC(=O)N1CC2(C1)[C@@H](c1ccccc1)[C@@H](CO)N2Cc1cccc(Cl)c1	x	x	3	0	x	0
O=C(C[C@@H]1C=C[C@@H](NC(=O)CC2CC2)[C@@H](CO)O1)NCc1ccc(Cl)cc1	x	x	6	7	x	0
COc1ccc2c(C)cc(=O)oc2c1	-10	0	-7	-3	-2	0
COc1cc(NC(C)CCCN)c2ncccc2c1 (stereo unspecified)	11	-4	x	8	86*	0
Cc1ccc2c(c1)[C@H]1[C@H](CO2)[C@H](c2ccccc2)[C@]2(C)C(=O)Nc3ccccc3C(=O)N12	-2	3	37	57*	13	0
CCCNC(=O)[C@@H]1[C@@H](CO)[C@@H]2Cn3c(ccc(C4=CCCC4)c3=O)[C@H]1N2C(C)=O	x	x	5	-6	x	0
CCN1CCN(c2nc(-c3ccccc3Cl)nc3ccccc23)CC1	2	-10	-3	6	68*	0
CC(=O)Nc1ccc(NC(=O)C(C)OC(=O)c2ccccc2NS(=O)(=O)c2cccs2)cc1 (stereo unspecified)	1	-8	15	-35	14	0
COc1ccc(/C=N/NC(=O)c2ccc3ccccc3c2)cc1OS(=O)(=O)c1ccc(NC(C)=O)cc1	x	37	x	x	52*	x
CCOC(=O)N1CCN(C(=O)c2ccc3nc(C)sc3c2)CC1	x	-11	x	x	9	x
O=C(N/N=C1\CCc2ccccc21)c1ccc(O)cc1	-2	-60	-55	-66	50*	0
COc1ccc(N2CCN(C(=S)NC(C)c3ccccc3)CC2)cc1 (stereo unspecified)	-7	-2	-7	3	-16	0
O=C(c1ccncc1)N1CC(=O)N2[C@H](C1)[C@H](c1ccc(-c3cccnc3)cc1)[C@@H]2CO	x	x	11	1	x	0
Cc1sc(NC(=O)c2ccco2)c(C(c2cccnc2)N2CCCC2)c1C (stereo unspecified)	15	17	16	x	2	x
O=C(CCN1CCOCC1)c1ccc(N2CCCCC2)cc1	-4	7	-38	30	55*	1
C[C@H]1CN([C@@H](C)CO)C(=O)c2cc(NS(=O)(=O)c3ccc(Cl)cc3)ccc2O[C@H]1CN(C)C	x	x	-16	1	x	0
C[C@H](CO)N1C[C@H](C)[C@H](CN(C)CC2CC2)OCc2cnnn2CCCC1=O	7	x	-3	-4	x	0
Cc1ccc(S(=O)(=O)/C(=C/Cl)NC(=O)c2ccccc2)cc1	-8	-10	40	x	77*	0
